Converted amounts (≈) assume the structure as drawn.
Key:
Assay type in all cases: functional
[1] = test system: Candida albicans; test: Antifungal activity against Candida albicans ATCC Y0109 after 24 hrs by micro-broth dilution method; conditions: ATCC Y0109, 24 h
Summary of the method: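 Micro-broth dilution per NCCLS M27-A2 on the quality-control standard strain ATCC Y0109, included in each assay. Compounds were dissolved in DMSO, serially diluted in growth medium, inoculated and incubated at 35 °C, with growth read at 24 h. MIC80 is the first well showing roughly 80% growth reduction versus the drug-free well.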

[2] = test system: Candida parapsilosis; test: Antifungal activity against Candida parapsilosis ATCC 0306392 by micro-broth dilution method; conditions: Lodderomyces parapsilosis
Summary of the method: (§1)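 Micro-broth dilution per NCCLS M27-A2. The C. parapsilosis strain is the ATCC 0306392 quality-control standard tested in each assay; the C. tropicalis strain is a clinical isolate. Compounds were in DMSO, serially diluted in growth medium, inoculated and incubated at 35 °C. MIC80 is the first well with about 80% growth reduction relative to the drug-free well.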

[3] = test system: Candida tropicalis; test: Antifungal activity against Candida tropicalis by micro-broth dilution method; summary of the method: as §1
[4] = test system: Cryptococcus neoformans; test: Antifungal activity against Cryptococcus neoformans ATCC BLS108 after 72 hrs by micro-broth dilution method; conditions: ATCC BLS108, 72 h
Summary of the method: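 NCCLS M27-A2 microdilution on the ATCC BLS108 quality-control strain, tested in every assay. Compounds were taken up in DMSO, serially diluted in growth medium, inoculated and incubated at 35 °C. Growth was scored at 72 h. MIC80 is the first well with about 80% lower growth than the drug-free control well.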

[5] = test system: Aspergillus fumigatus; test: Antifungal activity against Aspergillus fumigatus after 7 days by micro-broth dilution method; conditions: 168 h
Summary of the method: (§2)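 Broth microdilution following the NCCLS yeast reference method (M27-A2), run on clinical isolates of filamentous fungi. Compounds were dissolved in DMSO, serially diluted in growth medium, inoculated and incubated at 35 °C. Growth was read at 7 days. MIC80 is the first well with about 80% less growth than the drug-free well.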

[6] = test system: Trichophyton rubrum; test: Antifungal activity against Trichophyton rubrum after 7 days by micro-broth dilution method; conditions: 168 h; summary of the method: as §2
[7] = Antifungal activity against Fonsecaea compacta by micro-broth dilution method; summary of the method: as §2
[8] = test system: Nannizzia gypsea; test: Antifungal activity against Microsporum gypseum after 7 days by micro-broth dilution method; conditions: 168 h; summary of the method: as §2

In the case of `CCCCCCC(=O)Nc1ccc(N2CCN(CC(O)(Cn3cncn3)c3ccc(F)cc3F)CC2)c(F)c1` (racemic), the MIC80 [1] is reported as 0.00097 µg/mL (≈ 0.00178 µM), the MIC80 [2] is reported as 0.0625 µg/mL (≈ 0.115 µM) and the MIC80 [3] is reported as 0.0625 µg/mL (≈ 0.115 µM). For the same molecule, the MIC80 [4] was 0.0625 µg/mL (≈ 0.115 µM), the MIC80 [5] was 1 µg/mL (≈ 1.84 µM) and the MIC80 [6] was 0.0156 µg/mL (≈ 0.0286 µM). For the same molecule, the MIC80 [7] was 0.25 µg/mL (≈ 0.459 µM) and the MIC80 [8] was 0.0625 µg/mL (≈ 0.115 µM).
Work on `CCCCCCCC(=O)Nc1ccc(N2CCN(CC(O)(Cn3cncn3)c3ccc(F)cc3F)CC2)c(F)c1` (racemic) yielded an MIC80 [1] of 0.0625 µg/mL (≈ 0.112 µM), an MIC80 [2] of 0.0625 µg/mL (≈ 0.112 µM) and an MIC80 [3] of 0.0625 µg/mL (≈ 0.112 µM). It also gave an MIC80 [4] of 0.25 µg/mL (≈ 0.448 µM), an MIC80 [5] of 1 µg/mL (≈ 1.79 µM) and an MIC80 [6] of 0.0039 µg/mL (≈ 0.00698 µM). The MIC80 [7] was 0.25 µg/mL (≈ 0.448 µM) and the MIC80 [8] was 0.0625 µg/mL (≈ 0.112 µM).
With `O=C(Cc1ccccc1)Nc1ccc(N2CCN(CC(O)(Cn3cncn3)c3ccc(F)cc3F)CC2)c(F)c1` (racemic) the MIC80 [1] was 0.0156 µg/mL (≈ 0.0283 µM), the MIC80 [2] was 0.0625 µg/mL (≈ 0.114 µM) and the MIC80 [3] was 0.0625 µg/mL (≈ 0.114 µM). The MIC80 [4] was 1 µg/mL (≈ 1.82 µM), the MIC80 [5] was 64 µg/mL (≈ 116 µM) and the MIC80 [6] was 0.0039 µg/mL (≈ 0.00708 µM). For the same molecule, the MIC80 [7] was 0.0625 µg/mL (≈ 0.114 µM) and the MIC80 [8] was 0.0156 µg/mL (≈ 0.0283 µM).
Molecule `C[C@@H]1[C@H](O)[C@@H](C)/C=C/C=C/C=C/C=C/C=C/C=C/C=C/[C@H](O[C@@H]2O[C@H](C)[C@@H](O)[C@H](N)[C@@H]2O)C[C@@H]2O[C@](O)(C[C@@H](O)C[C@@H](O)[C@H](O)CC[C@@H](O)C[C@@H](O)CC(=O)O[C@H]1C)C[C@H](O)[C@H]2C(=O)O` [AMPHOTERICIN B] has an MIC80 [1] of 1 µg/mL (≈ 1.08 µM), an MIC80 [2] of 0.0156 µg/mL (≈ 0.0169 µM) and an MIC80 [3] of 0.0625 µg/mL (≈ 0.0676 µM). For the same molecule, the MIC80 [4] was 1 µg/mL (≈ 1.08 µM), the MIC80 [5] was 4 µg/mL (≈ 4.33 µM) and the MIC80 [6] was 1 µg/mL (≈ 1.08 µM). For the same molecule, the MIC80 [7] was 16 µg/mL (≈ 17.3 µM) and the MIC80 [8] was 0.0039 µg/mL (≈ 0.00422 µM).
Work on `OC(Cn1cncn1)(Cn1cncn1)c1ccc(F)cc1F` [FLUCONAZOLE] yielded an MIC80 [1] of 4 µg/mL (≈ 13.1 µM), an MIC80 [2] of 1 µg/mL (≈ 3.27 µM) and an MIC80 [3] of 1 µg/mL (≈ 3.27 µM). For the same molecule, the MIC80 [4] was 1 µg/mL (≈ 3.27 µM), the MIC80 [5] was 64 µg/mL (≈ 209 µM) and the MIC80 [6] was 0.25 µg/mL (≈ 0.816 µM). The MIC80 [7] was 16 µg/mL (≈ 52.2 µM) and the MIC80 [8] was 0.25 µg/mL (≈ 0.816 µM).
`CCC(C)n1ncn(-c2ccc(N3CCN(c4ccc(OCC5COC(Cn6cncn6)(c6ccc(Cl)cc6Cl)O5)cc4)CC3)cc2)c1=O` (centres undefined) [ITRACONAZOLE] gave an MIC80 [1] of 1 µg/mL (≈ 1.42 µM), an MIC80 [2] of 0.25 µg/mL (≈ 0.354 µM) and an MIC80 [3] of 0.25 µg/mL (≈ 0.354 µM). It also gave an MIC80 [4] of 1 µg/mL (≈ 1.42 µM), an MIC80 [5] of 1 µg/mL (≈ 1.42 µM) and an MIC80 [6] of 0.0156 µg/mL (≈ 0.0221 µM). For the same molecule, the MIC80 [7] was 0.25 µg/mL (≈ 0.354 µM) and the MIC80 [8] was 0.0156 µg/mL (≈ 0.0221 µM).
For `CC(=O)N1CCN(c2ccc(OCC3COC(Cn4ccnc4)(c4ccc(Cl)cc4Cl)O3)cc2)CC1` (centres undefined) [KETOCONAZOLE], the MIC80 [1] was 0.0625 µg/mL (≈ 0.118 µM), the MIC80 [2] was 0.0625 µg/mL (≈ 0.118 µM) and the MIC80 [3] was 0.0625 µg/mL (≈ 0.118 µM). It also gave an MIC80 [4] of 0.0625 µg/mL (≈ 0.118 µM), an MIC80 [5] of 1 µg/mL (≈ 1.88 µM) and an MIC80 [6] of 0.0625 µg/mL (≈ 0.118 µM). The MIC80 [7] was 0.0625 µg/mL (≈ 0.118 µM) and the MIC80 [8] was 0.0039 µg/mL (≈ 0.00734 µM).
With `C[C@@H](c1ncncc1F)[C@](O)(Cn1cncn1)c1ccc(F)cc1F` [VORICONAZOLE] the MIC80 [1] was 0.0156 µg/mL (≈ 0.0447 µM), the MIC80 [2] was 1 µg/mL (≈ 2.86 µM) and the MIC80 [3] was 0.25 µg/mL (≈ 0.716 µM). For the same molecule, the MIC80 [4] was 0.0156 µg/mL (≈ 0.0447 µM), the MIC80 [5] was greater than 64 µg/mL and the MIC80 [6] was 0.0039 µg/mL (≈ 0.0112 µM). It also gave an MIC80 [7] of 0.0156 µg/mL (≈ 0.0447 µM) and an MIC80 [8] of 0.0039 µg/mL (≈ 0.0112 µM).
